HTR2A ag = mouse Htr2a agonists via beta-arrestin recruitment, primary screen, cell-based, luminescence; activation, % at 7.6 µM; CHO-K1 mHTR2A beta-arrestin complementation; percent of 30 µM serotonin response; AID 624169, 2012; actives 0.66% (n = 360,000);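 active means activation above a run cutoff, the mean activation of all tested compounds plus 3 SD, cut at about 14% in these data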;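 further: 0% = plate median of compound wells and 100% = 30 µM serotonin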
Target sequence (P35363 whole entry, looked up): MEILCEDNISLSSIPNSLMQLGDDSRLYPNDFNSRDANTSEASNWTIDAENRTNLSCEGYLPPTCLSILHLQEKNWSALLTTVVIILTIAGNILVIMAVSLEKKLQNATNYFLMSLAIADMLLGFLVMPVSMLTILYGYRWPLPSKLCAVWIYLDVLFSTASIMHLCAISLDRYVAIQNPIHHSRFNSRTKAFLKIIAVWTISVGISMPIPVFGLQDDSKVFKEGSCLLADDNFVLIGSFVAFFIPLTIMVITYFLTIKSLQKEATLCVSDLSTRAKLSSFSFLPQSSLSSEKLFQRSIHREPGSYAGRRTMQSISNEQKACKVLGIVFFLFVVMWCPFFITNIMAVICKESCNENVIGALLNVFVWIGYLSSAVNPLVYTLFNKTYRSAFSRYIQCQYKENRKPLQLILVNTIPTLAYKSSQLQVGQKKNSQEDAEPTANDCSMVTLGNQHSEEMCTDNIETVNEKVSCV
Tb MetRS inh = T. brucei MetRS inhibitors, primary screen, biochemical, luminescence. methionyl-tRNA synthetase (Trypanosoma brucei brucei). purified T. brucei MetRS, ATP depletion, Kinase-Glo luminescence. inhibition, % at 11.9 µM. actives 0.4% (n = 360,000). AID 624268, 2012;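 active means inhibition above a per-plate cutoff of the control wells' mean inhibition plus 3 SD, cut at about 5.5% in these data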;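 further: 0% = DMSO wells median and 100% = median of wells with control inhibitor compound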
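Dosing: 11.9 µM single point; system: parasite MetRS enzyme; technique: luminescence of leftover ATP; times: 15 min enzyme-compound preincubation, 2 h reaction, 10 min detection, 25 °C; replicates: each compound tested once; read-out basis: percent inhibition relative to median high and low control wells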
AI-2 QS modul = Vibrio harveyi AI-2 quorum sensing modulators, primary screen, JMH597 strain, luminescence/OD600 ratio | Vibrio harveyi JMH597 AI-2 luminescence/OD600 ratio, 9 h; active compounds read low; strain lacks LuxN and CqsS sensors; 0 = neutral-control median | activity change, % at 7.5 µM | actives 0.4% (n = 300,000); in the data active means activity change below about -75%, passing the limit was not always enough;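 further: luminescence divided by OD600 gain over 9 h not by final OD600 alone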
AHR act = AHR activators, primary screen, cell-based, luminescence, luciferase reporter, human | actives 2.5% (n = 320,000) | AHR-responsive luciferase reporter cells | activation, % at 5 µM | AID 2796, 2010; in the data active means activation above about 47%;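 further: 0% = vehicle wells and 100% = reference agonist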
MsrA act = bovine MsrA enzyme activators, primary screen, biochemical, absorbance, HTS; Methionine sulfoxide reductase A (Bos taurus); purified bovine MsrA, absorbance read-out; activation, % at 10.6 µM; actives 0.3% (n = 360,000); AID 602163, 2012; in the data active means activation above about 7.5%;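 further: 0% = vehicle and 100% = reference activator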
MsrA inhibitor = bovine MsrA enzyme inhibitors, primary screen, biochemical, absorbance, HTS. Methionine sulfoxide reductase A (Bos taurus). purified bovine MsrA, absorbance read-out. inhibition, % at 15.5 µM. actives 0.75% (n = 360,000). AID 651718, 2012; in the data active means inhibition above about 4.5%;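 further: 0% = vehicle wells with enzyme and 100% = reference inhibitor wells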
Active calls of the source: *; ? = inconclusive; nt = no result given. Shown are actives, neighbours in structure and some others; about 4.4% of the full set was active somewhere.

SMILES | HTR2A ag | Tb MetRS inh | AI-2 QS modul | AHR act | MsrA act | MsrA inhibitor
Oc1[nH]c2ccccc2c1N=Nc1ccc(C(F)(F)F)cn1 | 1 | -1 | 18 | 55* | -3 | 1
COc1cccc(C(=O)NCCS(=O)(=O)N2CC(C)CC(C)C2)c1 (centres undefined) | -8 | 0 | 6 | 5 | -1 | 0
Cc1c(S(=O)(=O)NC2CCCCCC2)c(=O)n(C)c(=O)n1C | 2 | 0 | 17 | -1 | -4 | 1
COc1ccc(C(=O)NC2CCCc3ccccc32)c(OC)c1OC (centres undefined) | -8 | 0 | nt | 3 | -2 | -1
O=C(NNC(=S)NC(=O)c1ccccc1)c1ccc([N+](=O)[O-])cc1 | -5 | 0 | ? | 3 | 7 | 1
CCOC(=O)N1CCC(NC(=O)CCCN2C(=O)CSc3ncccc32)CC1 | -1 | 0 | 27 | 0 | 3 | 0
CC(=O)/C=C/n1c(=S)oc2ccccc21 | nt | nt | -96* | 1 | nt | 3
Cc1nc2ccccc2nc1N/N=C/c1ccc(O)cc1 | 1 | -1 | 12 | 76* | -8 | 0
O=C(CCc1ccccc1)NNC(=S)NC(=O)c1ccccc1 | 2 | 0 | -309* | 3 | 7 | -1
O=C(Cn1cnc2ccccc21)Nc1cccc(S(=O)(=O)N2CCCC2)c1 | -6 | 36* | nt | -4 | -4 | nt
O=C(NNC1=NS(=O)(=O)c2ccccc21)c1ccccc1 | 2 | -1 | 12 | 8 | -6 | 4
Cn1c(O)c(/C=C2\C=Nc3ccccc32)sc1=Nc1ccc(C(=O)O)cc1 | -4 | 1 | 26 | 51* | -3 | 1
O=C(N=C1N=C2C=CC=CN2Cc2ccccc21)c1ccc(S(=O)(=O)N2CCCC2)cc1 | 0 | 0 | 13 | 14 | -3 | -1
CC(C)=CCc1c(O)cc2c(=O)c3ccc(O)cc3oc2c1O | -5 | 1 | 9 | 62* | -6 | 0
CCN(CC)CCCN(Cc1cc2cc3c(cc2[nH]c1=O)OCO3)C(=S)Nc1ccccc1 | -6 | 1 | 6 | 49* | 2 | 2
O=C(Cn1cnc([N+](=O)[O-])n1)N/N=C/c1cc(Cl)ccc1O | -5 | 0 | -84* | 1 | -1 | 0
CC1CC(CC(=O)NNc2nc(-c3ccccc3)cs2)C(=O)O1 (centres undefined) | 5 | 0 | 43 | 3 | -3 | 1
Cc1ccnc(NC(=O)c2oc3ccccc3c2C)c1 | -5 | 0 | 2 | 44 | -2 | 0
COCc1c(C(=O)OCC(=O)c2c(N)n(CC(C)C)c(=O)n(C)c2=O)oc2ccccc12 | -1 | 0 | 33 | 2 | 0 | 0
O=C(COC(=O)COc1ccccc1)NC1CCCC1 | 12 | 0 | nt | 1 | -6 | 0
COc1ccc(N2CCN(C(=O)COc3ccc(S(=O)(=O)N4CCOCC4)cc3C)CC2)cc1 | 7 | 0 | 36 | 4 | -2 | 0
Nc1nc(N2CCN(c3ccc(F)cc3)CC2)n[nH]1 | 0 | 0 | 11 | 0 | -5 | 2
Cc1ccccc1-c1cc2nc(NCCc3ccncc3)n(C)c(=O)c2s1 | 4 | 0 | nt | nt | -4 | 0
CC(=O)Nc1ccccc1Oc1ccccc1 | 2 | 0 | 14 | -1 | -3 | 0
C[C@@H]1ON(C)[C@H]2C[C@H]3c4[nH]c5c(-c6ccccc6)cccc5c4CCN3C[C@@H]12 | nt | nt | nt | nt | nt | 0
SMILES | HTR2A ag | Tb MetRS inh | AI-2 QS modul | AHR act | MsrA act | MsrA inhibitor
Cc1nc(N)sc1N=Nc1ccc(Br)cc1 | 4 | 1 | -6 | 146* | -2 | 1
c1cncc(CNc2ncnc3ccc(-c4ccc5c(c4)OCO5)cc23)c1 | -1 | 1 | nt | 53* | -2 | 0
COc1ccc(C(C)(NC(C)=O)c2nc(-c3ccc(F)c(Cl)c3)cs2)cc1 (centres undefined) | -6 | 0 | nt | nt | -2 | 1
S=C(Nc1ccccc1)N1CCc2ccccc21 | -1 | -1 | -11 | 11 | -2 | -1
Cc1nn(-c2ccccc2)nc1C(=O)Nc1ccc2[nH]ncc2c1 | -1 | -1 | 17 | 52* | -6 | -1
Cc1ccccc1Nc1cc2ccccc2c(=O)[nH]1 | 0 | 13* | 32 | 27 | -8 | nt

Source: PubChem
